SENP6 block = SENP6 protease inhibitors, primary screen, biochemical, luminescence, uHTS; inhibition, % at 10 µM; AID 2599, 2010; Recombinant SENP6 catalytic domain, aminoluciferin luminescence; 330,000 compounds, 1.8% hits; Sentrin-specific protease 6 (Homo sapiens), Q9GZR1;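 active means inhibition above about 50% at the single tested dose, limit read from the data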;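 further: plate controls were DMSO wells with enzyme for no effect and DMSO wells lacking enzyme for full effect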
SENP8 block-1 = human SENP8 protease inhibitors, primary screen, biochemical, fluorescence, Nedd8 protein substrate, uHTS | Sentrin-specific protease 8 (Homo sapiens), Q96LD8 | inhibition, % at 20 µM | recombinant SENP8 | AID 602440, 2012 | 360,000 compounds, 0.64% hits; in the data active means inhibition mostly above about 40%, no sharp cut-off; inactive means mostly below about 27%
Target sequence (Q96LD8 whole entry, looked up): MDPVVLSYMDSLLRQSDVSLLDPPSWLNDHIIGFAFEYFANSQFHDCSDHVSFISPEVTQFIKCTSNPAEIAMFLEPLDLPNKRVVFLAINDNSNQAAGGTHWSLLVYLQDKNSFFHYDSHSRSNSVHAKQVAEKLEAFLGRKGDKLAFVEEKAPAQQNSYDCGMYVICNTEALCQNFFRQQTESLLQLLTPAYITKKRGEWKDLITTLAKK
HSP90 inh = HSP90 inhibitors, primary screen, cell lysate, luminescence | inhibition, % at 5.6 µM | Heat shock protein HSP 90 (rabbit reticulocyte lysate; luciferase refolding) | 290,000 compounds, 0.91% hits | Rabbit reticulocyte lysate, luciferase refolding luminescence, 3 h | AID 1789, 2009;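 active means inhibition above the screen-wide mean plus 3 SD, computed separately per campaign, cut at about 16% in these data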;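 further: 0% = DMSO wells and 100% = 60 µM geldanamycin wells; inhibitors lower the luminescence because luciferase stays unfolded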
SENP1 FRET inh = human SENP1 catalytic domain inhibitors, primary screen, biochemical, FRET, uHTS; 360,000 compounds, 0.21% hits; AID 624204, 2012; inhibition, % at 10 µM; recombinant SENP1 catalytic domain, CyPet-SUMO1-YPet FRET cleavage; Sentrin-specific protease 1 (Homo sapiens), Q9P0U3;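 active means inhibition at least 30% at 10 µM, raw YFP signal under a set limit, fluorescence ratio 0.5 to 1.5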;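 further: 0% = enzyme with DMSO and 100% = no enzyme wells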
Target sequence (Q9P0U3 419-644 limits assumed): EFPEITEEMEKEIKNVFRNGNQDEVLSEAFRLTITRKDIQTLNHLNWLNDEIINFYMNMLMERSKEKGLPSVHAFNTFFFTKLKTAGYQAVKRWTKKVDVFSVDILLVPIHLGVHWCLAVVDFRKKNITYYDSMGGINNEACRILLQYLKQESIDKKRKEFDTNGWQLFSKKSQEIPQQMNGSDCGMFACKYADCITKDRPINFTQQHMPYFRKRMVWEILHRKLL
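Compound: 10 µM single point, 0.5% DMSO; Test system: hSENP1 catalytic domain, recombinant; Timing: 50 min reaction at room temperature; Technique: FRET, CFP and YFP emission; Control set: no-enzyme wells low, DMSO-plus-enzyme wells high control.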
SENP8 block-2 = SENP8 protease inhibitors, primary screen, biochemical, luminescence; Sentrin-specific protease 8 (Homo sapiens), Q96LD8; purified SENP8, Z-RLRGG-aminoluciferin cleavage; inhibition, % at 10 µM; 330,000 compounds, 1.2% hits; AID 2540, 2010; in the data active means inhibition above about 50%
SENP7 inh = SENP7 protease inhibitors, primary screen, biochemical, luminescence, uHTS; recombinant SENP7, Z-RLRGG-aminoluciferin luminescence, 40 min; inhibition, % at 5 µM; 330,000 compounds, 1.5% hits; AID 434973, 2010;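 active means inhibition above about 50% at the single test dose, limit read from the data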;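 further: plate controls were DMSO with enzyme for no effect and no enzyme buffer wells for full effect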
SENP8 conf = SENP8 protease inhibitors, retest, confirmation, biochemical, luminescence, single concentration; shares compounds with SENP7 inh; inhibition, % at 12.5 µM; AID 488912, 2010; 6,200 compounds, 40% hits; Recombinant SENP8, Z-RLRGG-aminoluciferin luminescence, 60 min;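 active means mean inhibition across replicates above about 50%, limit read from the data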
SENP6 conf = SENP6 protease inhibitors, confirmation, biochemical, luminescence, single concentration; 6,200 compounds, 58% hits; recombinant SENP6, Z-RLRGG-aminoluciferin luminescence; inhibition, % at 12.5 µM; shares compounds with SENP7 inh
SENP7 confirm = SENP7 protease inhibitors, retest, confirmation, biochemical, luminescence, single concentration; recombinant SENP7, Z-RLRGG-aminoluciferin luminescence, 40 min; 6,200 compounds, 69% hits; shares compounds with SENP7 inh; inhibition, % at 12.5 µM; AID 488917, 2010
Casp3 SENP sel = caspase-3 protease inhibitors, confirmation, selectivity assay for SENP inhibitor project, biochemical, single concentration | shares compounds with SENP7 inh | purified caspase-3, Z-DEVD-aminoluciferin luminescence, 60 min | inhibition, % at 12.5 µM | 6,200 compounds, 60% hits | AID 488918, 2010;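 active means mean inhibition above about 50%, limit read from the data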;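 further: plate controls were enzyme with DMSO for no effect and wells without caspase-3 for full effect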
Target sequence (P42574 28-227 limits assumed): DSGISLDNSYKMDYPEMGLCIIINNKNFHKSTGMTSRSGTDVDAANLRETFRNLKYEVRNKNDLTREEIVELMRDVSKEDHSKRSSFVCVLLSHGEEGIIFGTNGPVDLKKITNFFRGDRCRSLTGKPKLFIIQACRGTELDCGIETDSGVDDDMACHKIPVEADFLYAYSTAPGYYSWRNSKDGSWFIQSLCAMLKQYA
SENP luc ctr = interferes with luciferase luminescence in SENP counter-screen; shares compounds with SENP7 inh; Pre-incubated SENP8/Z-RLRGG-aminoluciferin, luciferase luminescence interference; inhibition, % at 12.5 µM; 6,200 compounds, 39% hits;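 active means mean inhibition above about 50% when retested at one dose, limit read from the data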;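 further: plate controls were DMSO wells with completed reaction for no effect and substrate without enzyme for full effect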
The depositor's hits bear a star; nt = not tested or not shown. Compounds with a hit are over-represented: about 2.9% of the library has one in this group of screens.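 How the source made its calls, unless noted: active means mean inhibition above about 50% in the one-dose retest (limit read from the data); inactive means the rest.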

SMILES	SENP6 block	SENP8 block-1	HSP90 inh	SENP1 FRET inh	SENP8 block-2	SENP7 inh	SENP8 conf	SENP6 conf	SENP7 confirm	Casp3 SENP sel	SENP luc ctr
O=C(c1cn(-c2ccccc2)nc1-c1ccc(F)cc1)N1CCOCC1	-28	9	3	1	11	0	nt	nt	nt	nt	nt
Cc1noc(C)c1S(=O)(=O)N(C)C[C@H]1Oc2ccc(NC(=O)CCC(F)(F)F)cc2C(=O)N([C@H](C)CO)C[C@@H]1C	-5	4	nt	0	-1	-4	nt	nt	nt	nt	nt
CCn1c(COc2ccccc2OC)nc2ccccc21	9	8	-2	0	-11	-3	nt	nt	nt	nt	nt
Cc1ccccc1C(=O)N1CCN=C1SCc1ccc([N+](=O)[O-])cc1	-6	18	-4	3	4	6	nt	nt	nt	nt	nt
O=C(c1ccccc1)c1cccc(C(=O)c2ccccc2)c1	-2	8	nt	0	-13	-4	nt	nt	nt	nt	nt
O=C1C(NS(=O)(=O)c2ccccc2)=C(N2CCN(c3ccc(F)cc3)CC2)C(=O)c2ccccc21	10	36	10	-2	-1	8	nt	nt	nt	nt	nt
c1ccc(Nc2nc(-c3cccs3)cs2)nc1	92*	-31	3	1	94*	83*	96*	97*	102*	88*	94*
Cc1nnc(N/N=C/c2ccc(Br)cc2)n1N	12	13	0	-1	-14	19	nt	nt	nt	nt	nt
Cc1ccc(-c2cccc(NC(=O)C3C4C=CC(C4)C3C(=O)O)c2)o1 (stereo not given)	-3	-23	-1	-4	4	-4	nt	nt	nt	nt	nt
CCN(CCCNC(=O)Cn1ncc2c([nH]c3ccc(C)cc32)c1=O)Cc1ccccc1	20	-84	0	-2	13	7	nt	nt	nt	nt	nt
Cc1cccc(Nc2nc(-c3ccccn3)cs2)n1	76*	-6	0	0	70*	79*	-5	78*	95*	74*	86*
O=C(NCCc1cccs1)c1ccc(Cl)c(Cl)c1	-4	18	2	0	-8	-3	nt	nt	nt	nt	nt
Nc1ccc(-c2nc3ccc(N)cc3o2)cc1	68*	-423	15	-17	47	61*	38	45	82*	79*	62*
Clc1ccc(-c2cc3ccccc3[nH]2)cc1	71*	-278	0	-7	31	44	11	42	78*	11	26
Cc1cc2ncn(S(=O)(=O)c3ccc(S(=O)(=O)N4CCCCCC4)cc3)c2cc1C	0	5	-2	1	-8	68*	-5	-1	4	3	-3
NC(=S)c1cc2ccc(O)cc2oc1=O	nt	-416	1	10	nt	nt	nt	nt	nt	nt	nt
COc1ccc(C(=O)c2coc3ccc(O)cc23)cc1	85*	18	10	1	80*	87*	80*	80*	98*	78*	61*
O=C(O)C(=O)Nc1nc(-c2ccc3c(c2)OCCO3)cs1	73*	-23	-5	3	44	24	67*	66*	89*	88*	76*
Cc1cc(NS(=O)(=O)c2ccc(NC(=O)Nc3cccc(Cl)c3)cc2)no1	84*	19	1	0	72*	69*	10	81*	93*	67*	59*
O=C(Nc1ccn(Cc2ccccc2F)n1)c1ccc(COc2cccc(Br)c2)cc1	97*	13	10	0	88*	14	-24	90*	103*	56*	97*
COc1cc(C(=O)N2CCN(c3cccc(C(F)(F)F)c3)CC2)ccc1OCC(=O)N1CCOCC1	nt	3	nt	1	nt	nt	nt	nt	nt	nt	nt
C=C(C)c1nc(Oc2ccccc2)nc(Oc2ccccc2)n1	nt	13	nt	1	nt	nt	nt	nt	nt	nt	nt
CC1CCC(NC(=O)C2CCC(CNS(=O)(=O)c3ccc4c(c3)C(C)(C)C(=O)N4C)CC2)CC1 (stereo not given)	nt	10	nt	0	nt	nt	nt	nt	nt	nt	nt
Cc1nc2ccc(NC(=O)c3cc(Cl)ccn3)cc2s1	74*	2	7	-31	60*	68*	11	30	59*	37	8
O=C(Nc1cc(Cl)ccc1Cl)c1ccco1	-11	25	1	0	-1	1	nt	nt	nt	nt	nt
SMILES	SENP6 block	SENP8 block-1	HSP90 inh	SENP1 FRET inh	SENP8 block-2	SENP7 inh	SENP8 conf	SENP6 conf	SENP7 confirm	Casp3 SENP sel	SENP luc ctr
COc1ccc(NC(=O)C(NS(=O)(=O)c2ccc3c(c2)CCCN3C(C)=O)C(C)C)c(OC)c1 (stereo not given)	-4	29	1	1	1	102*	-25	-10	1	-2	-5
O=c1[nH]c2ccccc2nc1/C=C/c1ccc(Cl)cc1	-10	-377	-3	-22	-1	72*	1	2	2	4	2
Cc1ccccc1-c1nnc(-c2ccccc2C)o1	77*	1	2	0	58*	85*	13	29	63*	41	11
Cn1nc([N+](=O)[O-])nc1N1CCOCC1	5	-1	-1	2	61*	10	-13	5	-3	-4	-3
CCOc1ccc(NC(=O)Nc2ccon2)cc1	55*	-3	6	-1	15	54*	22	21	67*	74*	23
Cc1cc(C(=O)COc2cccc([N+](=O)[O-])c2)c(C)n1C1CC1	58*	17	nt	-1	34	21	67*	63*	89*	66*	36
CCCOc1ccc(N2CC(C(=O)NCCc3ccc(OC)c(OC)c3)CC2=O)cc1 (stereo not given)	-10	-1	-1	0	1	8	nt	nt	nt	nt	nt
CCC(=O)Nc1ccc2c(c1)C(=O)c1ccccc1C2=O	16	18	-2	3	8	38	nt	nt	nt	nt	nt
CCOc1ccc(-c2nnc(-c3ccccc3)o2)cc1	96*	-131	13	-1	91*	93*	9	8	9	2	3

Assay outcomes (PubChem)
